Assay outcomes (PubChem)
Casp6 inh = caspase-6 (human) enzyme inhibition | purified caspase-6, Z-VEID-R110 cleavage fluorescence | 350,000 compounds, 0.53% hits | inhibition, % at 12.5 µM | AID 686996 | P55212;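 active = mean inhibition across replicates at least about 35%, with every replicate also reaching that limit, limit read from the data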;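 note: 0% = median of neutral control wells and 100% = no fluorescence left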
Target sequence (P55212 24-179 limits assumed): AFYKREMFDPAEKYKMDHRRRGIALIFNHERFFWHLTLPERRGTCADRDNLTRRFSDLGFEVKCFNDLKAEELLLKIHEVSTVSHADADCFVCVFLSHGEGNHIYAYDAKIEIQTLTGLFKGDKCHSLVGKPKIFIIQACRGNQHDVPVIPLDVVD
Target sequence (P55212 194-293 limits assumed): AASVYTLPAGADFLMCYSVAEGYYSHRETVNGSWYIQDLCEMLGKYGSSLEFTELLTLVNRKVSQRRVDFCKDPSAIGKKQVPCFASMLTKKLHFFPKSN
LEDGF integ inh = blocks HIV-1 LEDGF/p75-dependent DNA integration. inhibition, % at 3.7 µM. 370,000 compounds, 0.64% hits. TR-FRET IN-LEDGF/p75 DNA integration, Eu/Cy5. AID 743269;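 active = inhibition above the screen-wide mean plus 3 SD, cut at about 13% in these data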;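 note: signal is the Cy5 over europium emission ratio at 671 and 618 nm; 0% = plate median of compound wells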
NSD2 HMT inh = inhibitors of human histone methyltransferase NSD2. inhibition, % at 12.5 µM. O96028. NSD2 peptide methylation, AlphaScreen, 120 min. 310,000 compounds, 0.54% hits; in the data active = inhibition above about 50%
UCH37 DUB inh = blocks the human deubiquitinase UCH37 | Q9Y5K5 | purified proteasome/UCH37, Ub-AMC cleavage fluorescence | inhibition, % (test concentration not listed) | 330,000 compounds, 0.33% hits;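 active = mean inhibition over replicate wells above about 20%, limit read from the data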;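 note: 0% = compound-free wells with enzyme and 100% = wells lacking proteasome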
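Assay system: Proteasome-bound UCH37. Buffer or medium: pH 7.4 Tris-HCl (50 mM) with ovalbumin, ATP-MgCl2, DTT. Incubation: 30 min preincubation with enzyme, 25 min cleavage at room temperature. Measured by: fluorescence, ex 355 nm, em 460 nm. Read-out basis: percent inhibition. Control set: wells without proteasome as full block, compound-free enzyme plus substrate as uninhibited.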
TDP2 inh = TDP2 (human) inhibition, absorbance primary screen. O95551. recombinant TDP2, T5PNP hydrolysis, p-nitrophenol absorbance 415 nm. inhibition, % at 12.8 µM. 370,000 compounds, 0.34% hits. AID 720702;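 active = inhibition above the mean of all tested compounds plus 3 SD, set per campaign, cut at about 25% in these data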;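 note: 0% = DMSO with enzyme and 100% = buffer with substrate but no TDP2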
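Assay system: recombinant human TDP2 / Reagent: T5PNP substrate at 5 mM, a TopII-DNA adduct mimic / Measured by: epi absorbance from released p-nitrophenol / Evaluation: % inhibition relative to enzyme-containing and enzyme-free wells / Control set: enzyme-free and DMSO wells / Replicates: each compound tested once, singlicate / Schedule: enzyme reaction with compound for 2 h at 37 °C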
IN multimer act = activates HIV-1 integrase multimerization in LEDGF counter-screen. shares compounds with LEDGF integ inh. TR-FRET HIV-1 integrase multimerization, biochemical. activation, % at 7.7 µM. 2,000 compounds, 17% hits. AID 1053131; in the data active = activation above about 8.9%
TR-FRET interf = optically interferes with TR-FRET readout in LEDGF counter-screen. TR-FRET optical interference counterscreen, HIV-1 IN multimerization. inhibition, % at 7.7 µM. shares compounds with LEDGF integ inh. 2,000 tested, under 10 active. AID 1053135;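 active = inhibition above the mean over all tested compounds plus 3 SD, which no compound reached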;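 note: 0% = integrase with antibodies and DMSO and 100% = antibodies without integrase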
LEDGF integ conf = LEDGF/p75-dependent HIV-1 integration inhibition, confirmation; shares compounds with LEDGF integ inh; TR-FRET LEDGF/p75-dependent HIV-1 integration, biochemical; inhibition, % at 3.7 µM; 2,000 compounds, 36% hits; AID 1053136; in the data active = inhibition above about 14%
* hit, by the source's call; nt = not tested or not shown. The list is not random: actives were taken first. Their share in the collection is about 1.3%.

SMILES	Casp6 inh	LEDGF integ inh	NSD2 HMT inh	UCH37 DUB inh	TDP2 inh	IN multimer act	TR-FRET interf	LEDGF integ conf
COc1cc(C(=O)Nc2nc(C)cc(C)n2)cc(OC)c1OC	-0.5	58.9*	-2.6	0.0	6.8	0.0	0.2	-5.7
O=C(CSc1nc2ccccc2[nH]1)NC1CCS(=O)(=O)C1 (configuration not stated)	nt	37.0*	4.5	-1.9	3.8	0.3	-1.4	-7.6
O=[N+]([O-])c1ccc2nc(-c3ccncc3)[nH]c2c1	-0.9	45.7*	-0.5	8.7	10.3	-0.7	3.3	3.6
O=C(CNC(=O)c1ccncc1)NN=Cc1ccc(Br)cc1	nt	nt	nt	7.2	nt	nt	nt	nt
COc1ccc(NC(=O)CCCn2cnc3ccccc3c2=O)c(OC)c1	4.1	16.2*	0.8	0.8	-14.5	-0.6	2.2	-12.8
Cc1ccc(C)c(OCc2cc(C(=O)N3CCNC(=O)C3)no2)c1	-2.2	27.4*	-1.9	0.9	18.1	-0.9	4.4	4.1
CCC(=O)c1ccc(OCC(=O)OCC(=O)c2c(N)n(C)c(=O)n(C)c2=O)cc1	-0.6	-0.1	-1.0	0.0	2.0	nt	nt	nt
CC(C)(C)c1csc(NN=Cc2ccc(O)cc2)n1	nt	nt	nt	-3.6	nt	nt	nt	nt
CC(C)Cc1ccc(C(=NO)C(=O)O)s1	nt	nt	nt	2.9	nt	nt	nt	nt
NC(=O)SCC(=NS(=O)(=O)c1ccccc1)Nc1ccccc1	nt	nt	nt	2.9	nt	nt	nt	nt
Cc1nnc(NN=Cc2ccc(-c3cccc(C(=O)O)c3)o2)n1N	nt	nt	nt	-23.6	nt	nt	nt	nt
O=C1COc2ccc(C(=O)c3ccccc3)cc2CN1	nt	50.0*	0.6	3.7	-6.9	-2.1	10.7	0.7
NC(=O)CSCc1cccc(Br)c1	nt	32.9*	-3.2	-0.4	9.2	-0.1	0.5	4.8
CCOC(=O)c1cc2c(nc1NC(=S)Nc1ccccc1)CC(C)(C)OC2	-0.1	17.9*	-2.5	6.6	8.2	1.5	-7.7	3.4
COc1ccc(-c2ncn(CCC#N)c2[N+](=O)[O-])cc1	nt	-1.6	-0.1	6.6	11.3	nt	nt	nt
COc1ccc(C=NNC(=O)c2cccc(Br)c2)cc1Cn1cc(Cl)cn1	nt	nt	nt	2.9	nt	nt	nt	nt
CC1CCCC(C)N1C(=O)COC(=O)c1ccc(S(=O)(=O)N(C)c2ccccc2)cc1 (configuration not stated)	-0.7	-2.2	0.1	-0.4	-1.8	nt	nt	nt
O=C1OC(c2cccs2)=N/C1=C/c1ccc(-c2cccc(C(=O)O)c2)o1	26.9	28.9*	30.9	-6.0	5.0	9.5*	-47.9	14.8*
CC(=O)N1CCC(N(C(=O)Nc2c(F)cccc2F)C(C)C)CC1	-1.3	20.5*	nt	3.7	-6.7	0.3	-1.2	-0.7
CC1CC2c3cccc(C(=O)O)c3C(=O)N2c2ccc(Cl)cc21 (configuration not stated)	-0.8	1.1	2.7	nt	-13.7	nt	nt	nt
Cc1ccc(CN2CCN(C(=O)CCN3C(=O)c4ccccc4C3=O)CC2)cc1	nt	79.2*	0.8	20.2*	5.0	-0.5	2.8	1.9
Cn1c(SCCc2ccc([N+](=O)[O-])cc2)nccc1=O	0.3	59.7*	0.6	0.2	1.8	0.1	-0.2	0.3
COc1cccc(S(=O)(=O)Nc2ccc3c(c2)[C@@H]2C[C@@H](CC(=O)NC4CCCCC4)O[C@@H](CO)[C@@H]2O3)c1	-5.3	nt	nt	nt	nt	nt	nt	nt
Cc1cc(Cl)ccc1OCC(=O)NN=Cc1ccncc1	nt	nt	nt	3.3	nt	nt	nt	nt
COc1ccc(C(CNCC(O)COc2c(C)ccc(C)c2C)N(C)C)cc1 (configuration not stated)	-3.0	13.6*	2.4	2.5	-4.7	-0.4	2.2	3.4
COc1ccc(C=NNC(=O)CN2CCCc3ccccc32)c(OC)c1	nt	nt	nt	3.5	nt	nt	nt	nt
CCOC1=C2[C@@H](CN(S(=O)(=O)c3ccccc3C)[C@H]2c2ccc(Cl)cc2)[C@H]2C(=O)N(c3ccccc3)C(=O)[C@H]2C1	-0.3	37.5*	nt	nt	1.1	0.6	-2.9	-9.0
